Six molecules from ChEMBL document CHEMBL3227917, “Structure-activity relationships of dimeric Catharanthus alkaloids. 2. Experimental antitumor activities of N-substituted deacetylvinblastine amide (vindesine) sulfates” (J Med Chem, 1979) can be followed below.

Data set [1] in a line: Antitumor activity against mouse Gardner lymphosarcoma allografted in C3H mouse assessed as tumor growth inhibition at 0.10 mg/kg, ip administered daily for 8 to 10 days. In kind it is functional. The settings on record: route intraperitoneal, read-out: TGI. The procedure, abridged: (§1)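 Gardner lymphosarcoma in C3H mice; sulfate salts unless noted, given ip daily for 8–10 days, treatment starting 8 days after tumor implantation. Tumor growth inhibition scored as –, 0–25%; +, 26–50%; ++, 51–75%; +++, 76–100%; T, lethal to ≥5 of 10 animals per group. Average of one or more tests.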

A short description of data set [2]: Antitumor activity against mouse Ridgway osteogenic sarcoma allografted in AKR mouse assessed as tumor growth inhibition at 0.10 mg/kg, ip administered daily for 8 to 10 days compound treatment commenced 8 days after tumor implantation. In kind it is functional. The settings on record: route intraperitoneal, read-out: TGI.
A short description of data set [3]: Antitumor activity against mouse Gardner lymphosarcoma allografted in C3H mouse assessed as tumor growth inhibition at 0.20 mg/kg, ip administered daily for 8 to 10 days. In kind it is functional. The conditions noted are these: route intraperitoneal, read-out: TGI. The procedure, abridged: as §1
Data set [4] has as its system Mus musculus. Nature of the data set: Toxicity in AKR mouse allografted with mouse Ridgway osteogenic sarcoma assessed as lethality at 0.40 mg/kg, ip administered daily for 8 to 10 days compound treatment commenced 8 days after tumor implantation. In kind it is organism-based. Also noted: dose 0.4 mg/kg, route intraperitoneal. The conditions noted are these: in vivo, 0.4 mg/kg. In outline:
(§2)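 Tumor-bearing mice given sulfate salts ip daily for 8–10 days; values are the average of one or more tests. Toxic means lethal to ≥5 of 10 animals per group.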

In data set [5] the test system is Mus musculus. The experiment in a line: Toxicity in C3H mouse allografted with mouse Gardner lymphosarcoma assessed as lethality at 0.40 mg/kg, ip administered daily for 8 to 10 days. In kind it is organism-based. The settings on record: in vivo, 0.4 mg/kg. Further details: dose 0.4 mg/kg, route intraperitoneal. The procedure, abridged:
as §2

The test system of data set [6] is Mus musculus. The experiment in a line: Toxicity in AKR mouse allografted with mouse Ridgway osteogenic sarcoma assessed as lethality at 0.20 mg/kg, ip administered daily for 8 to 10 days compound treatment commenced 8 days after tumor implantation. The settings on record: in vivo, 0.2 mg/kg. Further details: dose 0.2 mg/kg, route intraperitoneal. In kind it is organism-based. The procedure, abridged:
as §2

The nature of data set [7]: Antitumor activity against mouse Ridgway osteogenic sarcoma allografted in AKR mouse assessed as tumor growth inhibition at 0.40 mg/kg, ip administered daily for 8 to 10 days compound treatment commenced 8 days after tumor implantation. In kind it is functional. The conditions noted are these: route intraperitoneal, read-out: TGI.
Data set [8] in a line: Antitumor activity against mouse Ridgway osteogenic sarcoma allografted in AKR mouse assessed as tumor growth inhibition at 0.20 mg/kg, ip administered daily for 8 to 10 days compound treatment commenced 8 days after tumor implantation. In kind it is functional. The settings on record: route intraperitoneal, read-out: TGI.
The nature of data set [9]: Antitumor activity against mouse Gardner lymphosarcoma allografted in C3H mouse assessed as tumor growth inhibition at 0.30 mg/kg, ip administered daily for 8 to 10 days. In kind it is functional. The conditions noted are these: route intraperitoneal, read-out: TGI. The procedure, abridged: as §1
Data set [10] is described as follows: Antitumor activity against mouse Gardner lymphosarcoma allografted in C3H mouse assessed as tumor growth inhibition at 0.40 mg/kg, ip administered daily for 8 to 10 days. In kind it is functional. The settings on record: route intraperitoneal, read-out: TGI. In outline: as §1
Data set [11] relates to Mus musculus. Nature of the data set: Toxicity in C3H mouse allografted with mouse Gardner lymphosarcoma assessed as lethality at 0.30 mg/kg, ip administered daily for 8 to 10 days. In kind it is organism-based. Further details: dose 0.3 mg/kg, route intraperitoneal. The settings on record: in vivo, 0.3 mg/kg. The procedure, abridged: as §2
Data set [12] is described as follows: Antitumor activity against mouse Ridgway osteogenic sarcoma allografted in AKR mouse assessed as tumor growth inhibition at 0.30 mg/kg, ip administered daily for 8 to 10 days compound treatment commenced 8 days after tumor implantation. In kind it is functional. The settings on record: route intraperitoneal, read-out: TGI.
Data set [13] in a line: Antitumor activity against mouse Gardner lymphosarcoma allografted in C3H mouse assessed as tumor growth inhibition at 0.05 mg/kg, ip administered daily for 8 to 10 days. In kind it is functional. The settings on record: route intraperitoneal, read-out: TGI. The procedure, abridged:
as §1

Turning to `CCNC(=O)[C@@]1(O)[C@H](O)[C@]2(CC)C=CCN3CC[C@@]4(c5cc([C@@]6(C(=O)OC)C[C@@H]7CN(CCc8c6[nH]c6ccccc86)C[C@](O)(CC)C7)c(OC)cc5N(C)[C@@H]14)[C@@H]32.O=S(=O)(O)O`, the inhibition in vivo at 0.1 mg/kg in [1] and in data set [2] was 0% in each case. The inhibition in vivo at 0.2 mg/kg in [3] is 76%. Moreover, the Activity entry in the data set with Mus musculus [4], in the data set on Mus musculus [5] and in the data set with Mus musculus [6] was “Toxic” throughout.

With `CC[C@]1(O)C[C@H]2CN(CCc3c([nH]c4ccccc34)[C@@](C(=O)OC)(c3cc4c(cc3OC)N(C)[C@H]3[C@@](O)(C(=O)NCc5ccccc5)[C@H](O)[C@]5(CC)C=CCN6CC[C@]43[C@@H]65)C2)C1`, the inhibition in vivo at 0.1 mg/kg in [2] was 0%. The values for the inhibition in vivo at 0.4 mg/kg in [7] and in data set [10] were 76% and 0%, respectively. Also, the inhibition in vivo at 0.2 mg/kg in data set [8] came out at 0%; in data set [3], 26%. In addition, the inhibition in vivo at 0.3 mg/kg in [9] stood at 0%.

Regarding `CC[C@]1(O)C[C@H]2CN(CCc3c([nH]c4ccccc34)[C@@](C(=O)OC)(c3cc4c(cc3OC)N(C)[C@H]3[C@@](O)(C(=O)N(C)C)[C@H](O)[C@]5(CC)C=CCN6CC[C@]43[C@@H]65)C2)C1.O=S(=O)(O)O`, the inhibition in vivo at 0.1 mg/kg in [2] was determined as 0%. Besides, the Activity result with Mus musculus [11], in the data set on Mus musculus [4], in the data set with Mus musculus [5] and in the data set on Mus musculus [6] was “Toxic” each time. The inhibition in vivo at 0.2 mg/kg in data set [3] was 26%.

Regarding `CC[C@]1(O)C[C@H]2CN(CCc3c([nH]c4ccccc34)[C@@](C(=O)OC)(c3cc4c(cc3OC)N(C)[C@H]3[C@@](O)(C(=O)NCC#N)[C@H](O)[C@]5(CC)C=CCN6CC[C@]43[C@@H]65)C2)C1.O=S(=O)(O)O`, the inhibition in vivo at 0.1 mg/kg in [1] and in data set [2] was 0% throughout. For the same molecule, the Activity entry in the data set on Mus musculus [11] is “Toxic”. For the same molecule, the inhibition in vivo at 0.3 mg/kg in [12] was 26%. The inhibition in vivo at 0.2 mg/kg in [3] was 76%.

Turning to `CC[C@]1(O)C[C@H]2CN(CCc3c([nH]c4ccccc34)[C@@](C(=O)OC)(c3cc4c(cc3OC)N(C)[C@H]3[C@@](O)(C(=O)NCCOC(C)=O)[C@H](O)[C@]5(CC)C=CCN6CC[C@]43[C@@H]65)C2)C1.O=S(=O)(O)O`, in data set [1], the inhibition in vivo at 0.1 mg/kg is 51%. Also, the inhibition in vivo at 0.05 mg/kg in [13] was determined as 26%. Moreover, the inhibition in vivo at 0.2 mg/kg in data set [8] and in [3] was 76% in each case. The Activity result in the data set with Mus musculus [4] and in the data set with Mus musculus [5] was “Toxic” throughout.

On to `CCCC(=O)OCCNC(=O)[C@@]1(O)[C@H](O)[C@]2(CC)C=CCN3CC[C@@]4(c5cc([C@@]6(C(=O)OC)C[C@@H]7CN(CCc8c6[nH]c6ccccc86)C[C@](O)(CC)C7)c(OC)cc5N(C)[C@@H]14)[C@@H]32.O=S(=O)(O)O`, for which, in [1], the inhibition in vivo at 0.1 mg/kg was 51%. Also, the inhibition in vivo at 0.05 mg/kg in data set [13] worked out at 0%. For the same molecule, the inhibition in vivo at 0.2 mg/kg in data set [8] and in [3] was 76% throughout. Besides, the Activity entry in the data set on Mus musculus [4] and in the data set on Mus musculus [5] was “Toxic” throughout.
